Data as given in article PMC4055946 (Nuclear medicine and biology, 2014).

How the values were obtained:
cathepsin K = molecular target: T1, cathepsin K (Rattus norvegicus, UniProt O35186); assay: MicroPET imaging of bone uptake and blocking in rat; conditions: for radioactivity in actively growing bone regions relative to non-target regions such as muscle: normal rat, microPET, 0-60 min, i.v.
T1 sequence (O35186 115-329): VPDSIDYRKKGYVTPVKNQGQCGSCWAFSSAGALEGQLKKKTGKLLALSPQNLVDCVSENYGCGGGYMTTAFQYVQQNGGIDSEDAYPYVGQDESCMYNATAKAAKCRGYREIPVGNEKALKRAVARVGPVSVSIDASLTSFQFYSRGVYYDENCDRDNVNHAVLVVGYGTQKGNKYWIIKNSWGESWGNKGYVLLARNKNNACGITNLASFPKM

[1] = Rat whole body biodistribution of radioactivity after intravenous injection; assay type: in vivo; conditions: female CD rats, i.v., N = 3; for Tissue biodistribution, Bone, avg: femur in its entirety
Summary of the method: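 Female CD rats (N = 6) under light isoflurane got carbon-11 labeled test compound (1.85-4.44 MBq in 5% ethanol/saline) by tail vein. At 5 and 40 min, groups of 3 were anesthetized and killed by decapitation, and tissues were removed. Samples were weighed and counted for carbon-11, and uptake was expressed as % injected dose/g.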

## CC(C)(C)CNc1nc(C#N)ncc1C(=O)NCCc1ccc(O[11CH3])cc1 [[^11C]2, 2-cyano-N-(4-[^11C]methoxyphenethyl)-4-(neopentylamino)pyrimidine-5-carboxamide]
Cathepsin K
  radioactivity in actively growing bone regions relative to non-target regions such as muscle: 2 to 3 times
Cathepsin K; rat microPET, 2 mg/kg unlabeled 2 ten minutes prior to the radioligand
  bone uptake of radioactivity after blocking dose of unlabeled ligand: reduction of bone uptake of radioactivity to essentially levels equivalent to background in non-target tissues

## [11CH3]Oc1ccc(CCNC(=O)c2cnc(C#N)nc2NC2CCCCC2)cc1 [[^11C]1, 2-cyano-4-(cyclohexylamino)-N-(4-[^11C]methoxyphenethyl)-pyrimidine-5-carboxamide]
[1]; 5 min
  Tissue biodistribution, Adrenal, avg: 3.57 % injected dose/g
  Tissue biodistribution, Blood, avg: 0.24 % injected dose/g
  Tissue biodistribution, Brain, avg: 0.43 % injected dose/g
  Tissue biodistribution, Heart, avg: 1.23 % injected dose/g
  Tissue biodistribution, Kidney, avg: 2.03 % injected dose/g
  Tissue biodistribution, Liver, avg: 3.02 % injected dose/g
  Tissue biodistribution, Lung, avg: 0.68 % injected dose/g
  Tissue biodistribution, Muscle, avg: 0.11 % injected dose/g
  Tissue biodistribution, Pancreas, avg: 1.68 % injected dose/g
  Tissue biodistribution, Spleen, avg: 1.03 % injected dose/g
  Tissue biodistribution, Bone, avg: 0.26 % injected dose/g
[1]; 40 min
  Tissue biodistribution, Adrenal, avg: 0.51 % injected dose/g
  Tissue biodistribution, Blood, avg: 0.11 % injected dose/g
  Tissue biodistribution, Brain, avg: 0.11 % injected dose/g
  Tissue biodistribution, Heart, avg: 0.19 % injected dose/g
  Tissue biodistribution, Kidney, avg: 0.41 % injected dose/g
  Tissue biodistribution, Liver, avg: 0.68 % injected dose/g
  Tissue biodistribution, Lung, avg: 0.16 % injected dose/g
  Tissue biodistribution, Muscle, avg: 0.11 % injected dose/g
  Tissue biodistribution, Pancreas, avg: 0.56 % injected dose/g
  Tissue biodistribution, Spleen, avg: 0.22 % injected dose/g
  Tissue biodistribution, Bone, avg: 0.14 % injected dose/g
Cathepsin K
  radioactivity in actively growing bone regions relative to non-target regions such as muscle: 2 to 3 times
